# Screening data from PubChem.
# KCNQ1 act: potentiators or activators of human KCNQ1 potassium channel; P51787; CHO-K1 KCNQ1, thallium flux FluxOR fluorescence; active compounds read high; B-score at 10 µM; hit rate 0.35% among 310,000; AID 2648;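 active means fluorescence ratio B-score, a plate-corrected score, at least three library SD, with initial intensity B-score within 5 SD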
#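 Assay system: stable KCNQ1 CHO-K1 line; medium: assay buffer, equal DMSO in all wells; timing: 90 min dye loading and 20 min compound exposure, both at room temperature; technique: kinetic FluxOR thallium fluorescence, 10-s 1-Hz baseline, 110-s post-stimulus read; read-out basis: B score of baseline-normalized fluorescence ratio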
# KCNK3 block: human KCNK3 channel inhibition, primary screen | O14649 | CHO-KCNK3 thallium flux, FluxOR fluorescence; active compounds read low | B-score at 10 µM | hit rate 0.84% among 340,000;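 active means B-score under library mean minus 4 SD, starting fluorescence ratio at most library mean plus 5 SD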;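 further: more negative B-score means stronger inhibition of thallium flux through KCNK3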
# KCNK9 inh: inhibitors of human KCNK9 two-pore domain potassium channel. Q9NPC2. HEK293 KCNK9, FluxOR thallium flux fluorescence; active compounds read low. B-score at 10 µM. hit rate 1.2% among 310,000. AID 488922;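 active means ratio B-score over 3 SD below the library mean, with starting fluorescence within 5 SD of its mean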;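 further: negative B-score means less thallium flux so channel inhibition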
# Target sequence (Q9NPC2 whole entry, looked up, the tested form may be a part): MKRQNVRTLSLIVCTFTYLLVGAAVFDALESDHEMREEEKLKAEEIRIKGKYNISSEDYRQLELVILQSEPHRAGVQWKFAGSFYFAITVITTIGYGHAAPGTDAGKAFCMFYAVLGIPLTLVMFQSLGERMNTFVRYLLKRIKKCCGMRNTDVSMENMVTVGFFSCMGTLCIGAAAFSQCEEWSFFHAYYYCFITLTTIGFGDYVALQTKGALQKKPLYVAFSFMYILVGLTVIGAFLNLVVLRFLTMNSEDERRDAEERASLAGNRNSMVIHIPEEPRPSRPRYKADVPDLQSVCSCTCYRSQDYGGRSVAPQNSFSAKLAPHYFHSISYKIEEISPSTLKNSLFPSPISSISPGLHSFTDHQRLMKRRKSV
# hERG protect: compounds protecting human hERG from proarrhythmic drug block; Q12809; CHO-hERG, FluxOR thallium flux, dofetilide IC70 present; activation (rescue from dofetilide block), less the hit threshold, % at 10 µM; hit rate 0.51% among 310,000; AID 1511;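 active means activation above the mean of controls blocked by dofetilide plus 5 SD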;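 further: thallium influx through hERG after potassium depolarization seen as dye fluorescence rise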
# KCNQ1 block: blocks the human KCNQ1 potassium channel; hit rate 1.3% among 310,000; CHO-K1 KCNQ1, FluxOR thallium flux fluorescence; active compounds read high; B-score at 10 µM; AID 2642; P51787;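 active means compounds whose thallium flux B-score, printed positive for inhibition, exceeds three library SD while starting fluorescence stays within three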;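 further: channel opened by potassium depolarization with thallium stimulus after 20 min compound exposure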
# Kir21 inh: Kir2.1 (mouse) channel inhibition; HEK293-Kir2.1, FluxOR thallium flux fluorescence; active compounds read low; B-score at 10 µM; hit rate 0.85% among 310,000; AID 1672;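 active means fluorescence ratio B-score at or below minus 3 SD of library scores, with starting-brightness B-score within 2 SD, cut at about -4.2 in these data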;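 further: channel flux triggered by added potassium and thallium sulfate stimulus; B-score of peak minus minimum fluorescence over baseline after thallium stimulus; more negative B-score means stronger Kir2.1 block with less thallium influx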
# KCNQ1 block val: confirmation of human KCNQ1 potassium channel inhibitors. shares compounds with KCNQ1 block. KCNQ1 cell line, FluxOR thallium flux fluorescence. inhibition, % at 10 µM. hit rate 93% among 1,600;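 active means primary screen active, with duplicate mean exceeding buffer control mean plus 3 SD of buffer wells, cut at about 28% in these data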;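 further: 0% = buffer control ratio and 100% = XE991 inhibitor control ratio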
# CHO Tl flux: counter-screen for KCNQ1 inhibitors: effect in parental CHO cells | parental CHO-K1, FluxOR thallium flux fluorescence ratio; active compounds read low; zero means no signal rise above baseline | shares compounds with KCNQ1 block | hit rate 21% among 1,600 | fluorescence ratio (Tl flux) at 10 µM;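 active means mean of duplicate thallium-flux fluorescence ratios in parental host cells more than 5 SD below the buffer control mean, cut at about 0.38 in these data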;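 further: ratio is peak minus minimum fluorescence divided by baseline fluorescence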
# KCNQ1 ephys val: blocks human KCNQ1 current in automated patch clamp; shares compounds with KCNQ1 block; KCNQ1-CHO cells; calls only at 10 µM; hit rate 20% among 490;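 active means KCNQ1 current drop exceeding 3 SD of negative control wells, seen in both duplicate runs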;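 further: steady state current during a 2 s step from -80 to +40 mV; negative values mean current inhibition and positive values mean potentiation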
# KCNQ2 spec: selectivity of KCNQ1 inhibitors: inhibition of rat KCNQ2 channel; hit rate 71% among 1,600; AID 651746; inhibition, % at 10 µM; shares compounds with KCNQ1 block; KCNQ2 cells, FluxOR thallium flux fluorescence;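 active means mean percent inhibition of the KCNQ2 thallium signal more than 5 SD above the buffer-only control wells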;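 further: KCNQ2 expressed in CHO cells; 0% = buffer control wells and 100% = XE-991 inhibitor control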
# KCNQ1-KCNE1 inh: selectivity of KCNQ1 inhibitors: inhibition of human KCNQ1/KCNE1 channel; inhibition, % at 10 µM; KCNQ1/KCNE1 cells, FluxOR thallium flux fluorescence; AID 652147; shares compounds with KCNQ1 block; hit rate 77% among 1,600;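 active means mean percent inhibition of duplicate wells above the buffer-only control mean plus 3 SD of those controls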;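 further: 0% = buffer only wells and 100% = XE-991 inhibitor control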
# Active calls of the source: *; i = inactive; . = not tested or not shown; + = active, no number. Most compounds without a hit are left out; they make up all but 3.7% or so of the library.
SMILES,KCNQ1 act,KCNK3 block,KCNK9 inh,hERG protect,KCNQ1 block,Kir21 inh,KCNQ1 block val,CHO Tl flux,KCNQ2 spec,KCNQ1-KCNE1 inh,others
N#CCCN(NC(=O)OCc1ccccc1)C(=O)OCc1ccccc1,.,i,.,.,.,.,.,.,.,.,
N#Cc1c(C(F)(F)F)cc(-c2ccc(F)cc2)[nH]c1=O,i,i,i,-6,11*,0.28,40*,0.54,i,i,
Cc1ccc(S(=O)(=O)NCC(NCc2ccc(F)cc2)c2ccccc2)cc1 (centres undefined),.,i,.,.,.,.,.,.,.,.,
N#Cc1ccsc1NC(=O)CCc1ccccc1,i,i,i,-17,i,2,.,.,.,.,
CSc1cccc(NC(=O)Nc2ccc(Cl)cc2)c1,i,i,i,-17,17*,1.2,68*,0.39,61%*,44%*,
O=C(NCc1n[nH]c(=S)n1-c1ccc(Cl)c(Cl)c1)c1ccco1,i,i,i,-8,i,-0.03,.,.,.,.,
C=CCSc1nsc(NC(=O)Nc2ccc(F)cc2)n1,i,i,i,-11,14*,-2,64*,0.51,i,i,
CCOc1ccc(NC(=O)CSc2nc3ccccc3nc2N2CCCC2)cc1,i,i,i,-9,i,-1.2,.,.,.,.,
O=C(O)c1ccc(N2C(=O)CC(N3CCN(c4ccc(Cl)cc4)CC3)C2=O)cc1 (centres undefined),i,i,i,0,i,1.1,.,.,.,.,
O=C1COc2ccc(S(=O)(=O)CCC(=O)NC3CCCCC3)cc2N1,i,i,i,-5,i,1.1,.,.,.,.,
COc1ccc(OCCCC(=O)N(C)CC(=O)Nc2ccccc2Cl)cc1,i,i,i,-12,i,0.04,.,.,.,.,
COc1ccccc1Oc1ccc(Oc2ccccc2OC)cc1,i,i,i,-8,7*,0.96,126*,0.36*,125%*,108%*,
CCn1c(C)nc2cc(C(=O)OC(C(F)(F)C(F)F)C(F)(F)C(F)F)ccc21,i,i,i,-22,9*,1.1,131*,0.4,89%*,116%*,KCNQ1 ephys val=i
Fc1ccc(F)c(NC(=S)NCCc2ccccc2)c1,i,i,i,-5,7*,-0.82,53*,0.56,81%*,71%*,
c1ccc2c(c1)OCC(CNc1ncnc3sccc13)O2 (centres undefined),i,i,i,-18,12*,-0.92,106*,0.42,97%*,104%*,
Cc1ccc(NC(=S)N2CCCN(Cc3ccc(F)cc3)C2)c(C)c1,i,i,i,-4,i,-3.4,.,.,.,.,
COc1cc(OC)cc(C(=O)Nc2ccccc2-c2nnn(CC(=O)Nc3cc(C)on3)n2)c1,i,i,i,-6,i,1.8,.,.,.,.,
Cc1ccnc(N2C(=O)c3ccccc3C2=O)c1,i,i,i,-8,i,0.07,.,.,.,.,
O=S(=O)(NC(=S)c1ccccc1)c1ccc(F)cc1,i,i,i,-1,i,0.68,.,.,.,.,
CN(C)CCN(C(=O)c1ccc2c(c1)CCCC2)c1nc2cc3c(cc2s1)OCCO3,i,i,i,-12,11*,0.48,106*,0.35*,125%*,121%*,
O=C(O)CC(CC(=O)Nc1ccc(-n2ccc(C(F)(F)F)n2)cc1)c1ccccc1 (centres undefined),i,i,i,-6,i,1.7,.,.,.,.,
COc1ccc(S(N)(=O)=O)cc1C(=O)NNC(=O)c1cccc(S(=O)(=O)N2CCOCC2)c1,.,i,.,.,.,.,.,.,.,.,
Cc1ccc(NC(=O)C(NC2CCCc3ccccc32)c2ccccc2)cc1Cl (centres undefined),i,i,i,-7,6*,-2.1,66*,0.36*,100%*,99%*,
Fc1ccc(NC(=S)Nc2cccc(Cl)c2)cc1,i,i,i,-18,6*,1.9,48*,0.51,i,36%*,
CNC(=S)NC(CC(=O)OC)c1ccc2c(c1)OCO2 (centres undefined),i,i,i,-2,i,-0.81,.,.,.,.,
SMILES,KCNQ1 act,KCNK3 block,KCNK9 inh,hERG protect,KCNQ1 block,Kir21 inh,KCNQ1 block val,CHO Tl flux,KCNQ2 spec,KCNQ1-KCNE1 inh,others
CC(C)(C)OC(=O)N1CCCC(C(=O)CC#N)C1 (centres undefined),i,i,i,-11,9*,-0.36,96*,0.49,109%*,188%*,KCNQ1 ephys val=i
Cc1ccc(C(=O)Oc2ccc(Br)cc2C(=S)N2CCOCC2)cc1,i,i,i,-4,i,1.4,.,.,.,.,
C=CCSc1nnc(-c2ccccc2N=Cc2c(C)[nH]n(-c3ccccc3)c2=O)c(=O)[nH]1,i,i,i,-22,i,1.4,.,.,.,.,
COC(=O)c1c(NC(=O)CS(=O)(=O)c2ccccc2)sc(C)c1C,i,i,i,-3,i,-0.04,.,.,.,.,
CC(=O)Nc1ccccc1OCC(=O)c1cc(C)n(Cc2cccs2)c1C,i,-9.4*,i,-21,7*,-1,110*,0.42,99%*,38%*,
CCOc1cccc2sc(N3CCN(C(=O)c4ccc5ncsc5c4)CC3)nc12,i,i,i,-15,i,-0.12,.,.,.,.,
O=C(CCN1CCc2ccccc2C1)c1ccc2c(c1)OCCO2,i,i,i,-24,7*,0.02,44*,0.38*,70%*,83%*,
CCC(=O)Nc1cc(-c2nn(C)c(=O)c3ccccc23)ccc1N1CCOCC1,i,i,i,-3,i,-7.6,.,.,.,.,
CC(C)(C)c1cc(CN2CCN(CCO)CC2)cc(C(C)(C)C)c1O,i,i,i,-10,i,-0.16,.,.,.,.,
Cc1c2ccccc2nc2c(F)c(NCCO)c(F)c(F)c12,i,i,i,-24,6*,-12,178*,0.15*,i,i,
CC(C)(C)c1ccc(S(=O)(=O)N2CCC(c3nc4ccc(Cl)cc4[nH]3)CC2)cc1,i,i,i,-4,10*,2.1,117*,0.43,101%*,108%*,
Nc1ccc2nc3c(=O)n(C4CCCCC4)c(=O)[nH]c3nc2c1,i,i,i,-50,24*,-15,+,0.1*,i,i,
